Results: BindingDB's records for doi:10.1016/j.bmc.2018.05.049 (2018)

Biological target: T1, Sodium- and chloride-dependent GABA transporter 2 (Mus musculus, UniProt P31649)
T1 sequence (P31649 whole entry): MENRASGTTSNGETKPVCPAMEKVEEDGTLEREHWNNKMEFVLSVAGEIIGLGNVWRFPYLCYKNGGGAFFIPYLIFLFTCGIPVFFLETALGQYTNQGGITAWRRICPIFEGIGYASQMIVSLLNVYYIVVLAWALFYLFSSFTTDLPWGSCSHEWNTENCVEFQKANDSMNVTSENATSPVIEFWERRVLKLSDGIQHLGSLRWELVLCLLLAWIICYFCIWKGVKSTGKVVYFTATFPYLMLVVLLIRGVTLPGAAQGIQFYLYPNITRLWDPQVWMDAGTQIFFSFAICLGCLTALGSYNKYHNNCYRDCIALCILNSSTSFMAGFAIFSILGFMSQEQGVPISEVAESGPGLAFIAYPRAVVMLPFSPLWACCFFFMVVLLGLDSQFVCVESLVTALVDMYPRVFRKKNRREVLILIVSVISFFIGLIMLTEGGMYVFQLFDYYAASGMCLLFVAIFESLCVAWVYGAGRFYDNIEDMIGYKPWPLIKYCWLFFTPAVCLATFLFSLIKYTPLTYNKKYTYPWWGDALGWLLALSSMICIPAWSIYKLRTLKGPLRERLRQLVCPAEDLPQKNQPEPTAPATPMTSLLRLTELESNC
Experiment: Inhibition of mouse GAT2 expressed in HEK293 cells assessed as decrease in [3H]GABA uptake preincubated for 25 mins followed by [3H]GABA addition measured after 10 mins by liquid scintillation counting analysis
Outline: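 [³H]GABA uptake assay in HEK cells expressing the mGAT subtype named in the line, run in triplicate. Potencies are given as pIC₅₀ ± SEM. No SEM is given where only one triplicate measurement was made. Where 100 µM test compound left uptake at or above 50% (pIC₅₀ ≤ 4.00), the percent remaining [³H]GABA uptake at 100 µM is reported instead.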

IC50 | Structure (SMILES)
33.9 µM | COc1ccc(C(CC#CCN2CCCC(C(=O)O)C2)(c2ccc(OC)cc2)c2ccc(OC)cc2)cc1 (centres undefined)
41.7 µM | COc1ccc(C(C#CCN2CCCC(C(=O)O)C2)(c2ccc(OC)cc2)c2ccc3c(c2)OCO3)cc1 (centres undefined)
35.5 µM | COc1ccc(C(C#CCCN2CCCC(C(=O)O)C2)(c2ccc(OC)cc2)c2ccc(OC)cc2)cc1 (centres undefined)
32.4 µM | COc1ccc(C(OCCN2CCCC(C(=O)O)C2)(c2ccc(OC)cc2C)c2ccc(OC)cc2C)cc1 (centres undefined)
